One data set has as its system MT4. Put plainly: Cytotoxicity against human MT4 cells after 3 days by CytoTox-Glo assay. The format is cell-based. The settings on record: mt4, 72 h. The method, boiled down: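 MT4 cells cultured for 3 days with various compound concentrations. Cytotoxicity is read by CytoTox-Glo following the manufacturer's protocol. CC50 = concentration causing 50% reduction of cell viability.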

The test system of data set [1] is Human immunodeficiency virus 1. Description: Antiviral activity against Human immunodeficiency virus 1 NL4-3 infected in human MT4 cells measured on day 3 post infection by Nano-Glo luciferase reporter gene assay. It is filed as functional, organism-based. The settings on record: Human immunodeficiency virus 1, NL4-3, MT4, 72 h. The method, boiled down:
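HIV-1 NL4-3 Nanoluc-sec reporter virus at 50 TCID50/well infects MT4 cells (1 × 10⁵ cells/mL) in the presence of graded compound concentrations. On day 3 post-infection, supernatant is assayed for secreted NanoLuc luciferase.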
(In general: Reporter assays use an easily measured gene product as a stand-in for the process of interest.)

A short description of data set [2]: Selectivity index, ratio of CC50 for human MT4 cells to EC50 for Human immunodeficiency virus 1 NL4-3 infected in human MT4 cells. The format is toxicity, cell-based. The settings on record: read-out: Ratio CC50/EC50. The method, boiled down: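 SI = CC50/EC50. CC50 is from a 3-day CytoTox-Glo assay on MT4 cells. EC50 is from MT4 cells infected with 50 TCID50/well NL4-3 Nanoluc-sec and given graded compound, with supernatant luciferase read on day 3 as 50% reduction.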

The subject of data set [3] is Human immunodeficiency virus 1. Put plainly: Reactivation of latent HIV1 infected in human J-Lat A2 cells assessed as increase in GFP expression at 10 to 50 nM after 72 hrs by flow cytometric method. It is filed as functional, organism-based. The method, boiled down: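 J-Lat (A2) cells (1×10⁶ cells/well) incubated with various concentrations of latency reversing agents at 37 °C for 72 h. GFP-expressing cells are quantified by flow cytometry.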

The subject of data set [4] is Human immunodeficiency virus 1. Description: Reactivation of latent HIV1 infected in human U1 cells assessed as increase in p24 production after 72 hrs by ELISA. The conditions noted are these: Human immunodeficiency virus 1, U1, 72 h. It is filed as functional, organism-based. Summed up:
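Latently infected U1 cells (2×10⁵ cells/mL) incubated with various compound concentrations at 37 °C for 72 h. Culture supernatant p24 is measured by ELISA. EC50 = concentration activating p24 production by 50%, fitted by non-linear regression.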
(An ELISA detects its analyte on a solid surface through an enzyme-linked reagent.)

The subject of data set [5] is Human immunodeficiency virus 1. Description: Potency index, ratio AZT EC50 to test compound EC50 for Human immunodeficiency virus 1 NL4-3 infected in human MT4 cells. The format is functional.
The nature of data set [6]: Cytotoxicity against human U937 cells after 3 days by CytoTox-Glo assay. The format is cell-based, U-937. The method, boiled down:
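U937 cytotoxicity is run by the same method as for MT4: 3-day culture with various compound concentrations, CytoTox-Glo read-out, and CC50 taken as 50% reduction of viability.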

Active and inactive are the calls of the source. No cut-off for these calls is given here.

The text below walks through data of ChEMBL document CHEMBL4270568, “Identification, structural modification, and dichotomous effects on human immunodeficiency virus type 1 (HIV-1) replication of ingenane esters from Euphorbia kansui” (Eur J Med Chem, 2018).

What is called CC50 is the concentration at which the toxic effect on the cells reaches its halfway point. High values mean lower toxicity to the cells, low ones greater toxicity to the cells. A word on the EC50: it is the concentration giving half of the maximal effect.

With `CC1=C[C@]23C(=O)[C@@H](C=C(CO)[C@@H](O)[C@]2(O)[C@H]1O)[C@H]1[C@@H](C[C@H]3C)C1(C)C` [INGENOL], in the data set on MT4, the CC50 was more than 11500 nM. This molecule came in with an EC50 in data set [1] of more than 11500 nM. In addition, the selectivity ratio in data set [2] is more than 10.
Turning to `C/C=C/C(=O)O[C@H]1C(C)=C[C@]23C(=O)[C@@H](C=C(C)[C@@H](O)[C@]12O)[C@H]1[C@@H](C[C@H]3C)C1(C)C`, in the data set on MT4, the cytotoxic concentration (CC50) was more than 10000 nM. The molecule also had a 50% effective concentration (EC50) in data set [1] of 600 nM. Moreover, the selectivity ratio in data set [2] is more than 17.
Take `CC1=C[C@@H]2C(=O)[C@]3(C=C(C)[C@H](O)[C@@]3(O)[C@@H]1OC(=O)c1ccc3ccccc3c1)[C@H](C)C[C@@H]1[C@H]2C1(C)C`: in the data set on MT4, the half-maximal cytotoxic concentration (CC50) was more than 8200 nM. For the same molecule, the EC50 in data set [1] is 15.5 nM. Further, the selectivity ratio in data set [2] is more than 179.
The corresponding values for `CC(=O)OCC1=C[C@@H]2C(=O)[C@]3(C=C(C)[C@H](O)[C@@]3(O)[C@@H]1O)[C@H](C)C[C@@H]1[C@H]2C1(C)C` are more than 10300 nM, 1080 nM and more than 10.
In the data set with MT4, `Cc1cn([C@H]2C[C@H](N=[N+]=[N-])[C@@H](CO)O2)c(=O)[nH]c1=O` [ZIDOVUDINE] gave a CC50 of more than 400 nM.
Turning to `C/C=C(/C)C(=O)O[C@H]1C(C)=C[C@]23C(=O)[C@@H](C=C(CO)[C@@H](O)[C@]12O)[C@H]1[C@@H](C[C@H]3C)C1(C)C` [INGENOL MEBUTATE], the half-maximal cytotoxic concentration (CC50) in the data set with MT4 was more than 9300 nM. Moreover, the EC50 in data set [1] was found to be 4.5 nM; in data set [4] it was 4.2 nM. In addition, the result in data set [3] was Active. Moreover, in data set [2], the selectivity ratio is more than 2070.
With `CC(=O)O[C@H]1C(C)=C[C@]23C(=O)[C@@H](C=C(C)[C@@H](OC(=O)c4ccccc4)[C@]12O)[C@H]1[C@@H](C[C@H]3C)C1(C)C`, the CC50 in the data set on MT4 was more than 8400 nM. For the same molecule, it took 367 nM to reach a half-maximal effect in data set [1] (EC50). In data set [2], the selectivity ratio was more than 23.
Take `CC1=C[C@@H]2C(=O)[C@]3(C=C(C)[C@H](O)[C@@]3(O)[C@@H]1OC(=O)/C=C/c1ccccc1)[C@H](C)C[C@@H]1[C@H]2C1(C)C`: the half-maximal cytotoxic concentration (CC50) in the data set on MT4 was more than 8700 nM. In data set [1], this molecule had an EC50 of 396 nM. In addition, the selectivity ratio in data set [2] was more than 22.
As to `CC1=C[C@@H]2C(=O)[C@]3(C=C(C)[C@H](O)[C@@]3(O)[C@@H]1O)[C@H](C)C[C@@H]1[C@H]2C1(C)C`, the CC50 in the data set on MT4 was more than 12000 nM. In addition, the EC50 in data set [1] is more than 12000 nM. Further, the selectivity ratio in data set [2] is more than 10.
In data set [1], `C/C=C(\C)C(=O)O[C@H]1C(C)=C[C@]23C(=O)[C@@H](C=C(C)[C@@H](O)[C@]12O)[C@H]1[C@@H](C[C@H]3C)C1(C)C` came in with an EC50 of 209 nM. The selectivity ratio in data set [2] was more than 46.
As for `CCCCCCCCCCCC(=O)O[C@@]12C[C@@H](C)[C@]34C=C(C)[C@H](O)[C@@]3(O)[C@H](O)C(CO)=C[C@H](C4=O)[C@@H]1C2(C)C`, the CC50 in the data set on MT4 was more than 9200 nM. In data set [1], this molecule gave a 50% effective concentration (EC50) of 33.7 nM. For the same molecule, in data set [2], the selectivity ratio is more than 273.
In the same order, the values of `CC1=C[C@@H]2C(=O)[C@]3(C=C(C)[C@H](OC(=O)/C=C/c4ccccc4)[C@@]3(O)[C@@H]1O)[C@H](C)C[C@@H]1[C@H]2C1(C)C` are more than 8700 nM, 188 nM and more than 45.
The corresponding values for `C/C=C/C(=O)O[C@@H]1C(C)=C[C@@H]2C(=O)[C@]3(C=C(C)[C@H](O)[C@@]13O)[C@H](C)C[C@@H]1[C@H]2C1(C)C` are more than 10000 nM, 630 nM and more than 16.
In the same order, the values of `COc1ccc(C(=O)O[C@@H]2C(C)=C[C@@H]3C(=O)[C@]4(C=C(C)[C@H](O)[C@@]24O)[C@H](C)C[C@@H]2[C@H]3C2(C)C)cc1` are more than 8600 nM, 434 nM and more than 20.
In the data set on MT4, `CC1=C[C@@H]2C(=O)[C@]3(C=C(C)[C@H](OC(=O)c4ccc5ccccc5c4)[C@@]3(O)[C@@H]1O)[C@H](C)C[C@@H]1[C@H]2C1(C)C` showed a 50% cytotoxic concentration (CC50) of more than 8200 nM. In data set [1], this molecule showed an EC50 of 15.1 nM. Besides, the selectivity ratio in data set [2] is more than 543.
In the data set on MT4, `CC1=C[C@@H]2C(=O)[C@]3(C=C(C)[C@H](O)[C@@]3(O)[C@@H]1OC(=O)c1ccccc1)[C@H](C)C[C@@H]1[C@H]2C1(C)C` registered a CC50 of more than 9200 nM. The EC50 in data set [1] turned out to be 42.6 nM. Also, the selectivity ratio in data set [2] was more than 216.
Regarding `CC1=C[C@]23C(=O)[C@@H](C=C(CO)[C@@H](O)[C@]2(O)[C@H]1OC(=O)c1ccc2ccccc2c1)[C@H]1[C@@H](C[C@H]3C)C1(C)C`, the 50% cytotoxic concentration (CC50) in the data set on MT4 is more than 8000 nM. Besides, the EC50 in data set [1] amounted to 1.3 nM; in data set [4], 2.4 nM. Further, in data set [3], the outcome was Active. Moreover, the “Ratio EC50” value in data set [5] stood at 10. In addition, the half-maximal cytotoxic concentration (CC50) at 72 h in data set [6] was more than 20000 nM. In addition, the selectivity ratio in data set [2] was more than 6150.
`C/C=C(/C)C(=O)O[C@H]1C(C)=C[C@]23C(=O)[C@@H](C=C(C)[C@@H](O)[C@]12O)[C@H]1[C@@H](C[C@H]3C)C1(C)C` yielded a half-maximal cytotoxic concentration (CC50) in the data set with MT4 of more than 9700 nM. This molecule also yielded an EC50 in data set [1] of 426 nM. The selectivity ratio in data set [2] is more than 22.8.
The corresponding values for `COc1ccc(C(=O)O[C@H]2C(C)=C[C@]34C(=O)[C@@H](C=C(C)[C@@H](O)[C@]23O)[C@H]2[C@@H](C[C@H]4C)C2(C)C)cc1` are more than 8600 nM, 134 nM and more than 64.
In the same order, the values of `CC1=C[C@@H]2C(=O)[C@]3(C=C(C)[C@H](OC(=O)c4ccccc4)[C@@]3(O)[C@@H]1O)[C@H](C)C[C@@H]1[C@H]2C1(C)C` are more than 9200 nM, 30.5 nM and more than 302.
The corresponding values for `CCCCCCCC(=O)O[C@H]1C(C)=C[C@]23C(=O)[C@@H](C=C(C)[C@@H](O)[C@]12O)[C@H]1[C@@H](C[C@H]3C)C1(C)C` are more than 8700 nM, 145 nM and more than 59.9.
In the data set with MT4, `CCCCCCCCCCCC(=O)O[C@@]12C[C@@H](C)[C@]34C=C(C)[C@H](OC(=O)C(C)C(C)C)[C@@]3(O)[C@H](O)C(CO)=C[C@H](C4=O)[C@@H]1C2(C)C` (some centres undefined) had a 50% cytotoxic concentration (CC50) of more than 6200 nM. Also, the 50% effective concentration (EC50) in data set [1] was determined as 0.8 nM. Besides, in data set [2], the selectivity ratio is more than 7500.
